Laboratory results published in ChEMBL document CHEMBL1649324, “In vitro activity of tebipenem, a new oral carbapenem antibiotic, against beta-lactamase-nonproducing, ampicillin-resistant Haemophilus influenzae” (2010).
Converted amounts (≈) assume the structure as drawn.

Experiments:
Type in all cases: functional
[1] = test system: Haemophilus influenzae; assay: Antimicrobial activity against gBLNAS Haemophilus influenzae by agar dilution method
In short: (§1)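 Agar dilution on Mueller-Hinton agar with 0.5% yeast extract, 2% defibrinated heat-treated horse blood and 15 μg/ml β-NAD+. Plates were incubated 20 h at 37°C in 5% CO2, and the MIC was read. Clinical pediatric isolates (2005–2008) were assigned to genetic resistance classes by PCR.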

[2] = test system: Haemophilus influenzae; assay: Antimicrobial activity against gLow-BLNAR Haemophilus influenzae by agar dilution method; in short: as §1
[3] = test system: Haemophilus influenzae; assay: Antimicrobial activity against gBLNAR Haemophilus influenzae by agar dilution method
In short: (§2)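 Agar dilution MICs on Mueller-Hinton agar with 0.5% yeast extract, 2% defibrinated heat-treated horse blood and 15 μg/ml β-NAD+. Plates read after 20 h at 37°C in 5% CO2. Paediatric clinical isolates (2005–2008) assigned to genetic β-lactam resistance class by PCR. Values are MIC range, MIC50 and MIC90 per class.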

[4] = test system: Haemophilus influenzae; assay: Antimicrobial activity against gBLPAR-TEM1 Haemophilus influenzae by agar dilution method; in short: as §2
[5] = test system: Haemophilus influenzae; assay: Antimicrobial activity against gBLPACR-1 Haemophilus influenzae by agar dilution method; in short: as §1
[6] = test system: Haemophilus influenzae; assay: Antimicrobial activity against gBLPACR-2 Haemophilus influenzae by agar dilution method; in short: as §2
[7] = test system: Haemophilus influenzae; assay: Bactericidal activity against gBLNAR Haemophilus influenzae JPH002 assessed as reduction in bacterial load at MIC after 4 hrs by time-kill analysis
In short: (§3)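 Colonies precultured on chocolate agar were suspended in MH broth to 0.5 McFarland, diluted 10-fold in MH broth with yeast extract, horse blood and β-NAD+, then grown 120 min at 37°C. 500 μl was inoculated into 9.5 ml of the same supplemented broth containing drug at the MIC or 2× MIC, with or without 10% fresh human serum. Tubes were incubated static and viable counts sampled at set intervals.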

[8] = test system: Haemophilus influenzae; assay: Bactericidal activity against gBLNAR Haemophilus influenzae JPH002 assessed as reduction in bacterial load at MIC after 6 hrs by time-kill analysis; in short: as §3
[9] = test system: Haemophilus influenzae; assay: Bactericidal activity against gBLNAR Haemophilus influenzae JPH002 assessed as reduction in bacterial load at MIC after 2 hrs by time-kill analysis in presence of 10% human serum; in short: as §3
[10] = test system: Haemophilus influenzae; assay: Bactericidal activity against gBLNAR Haemophilus influenzae JPH002 assessed as reduction in bacterial load at MIC after 4 hrs by time-kill analysis in presence of 10% human serum; in short: as §3
[11] = test system: Haemophilus influenzae; assay: Bactericidal activity against gBLNAR Haemophilus influenzae JPH002 assessed as reduction in bacterial load at MIC after 6 hrs by time-kill analysis in presence of 10% human serum; in short: as §3
[12] = test system: Haemophilus influenzae; assay: Bactericidal activity against gBLNAR Haemophilus influenzae JPH1306 assessed as reduction in bacterial load at MIC after 4 hrs by time-kill analysis; in short: as §3
[13] = test system: Haemophilus influenzae; assay: Bactericidal activity against gBLNAR Haemophilus influenzae JPH1306 assessed as reduction in bacterial load at MIC after 6 hrs by time-kill analysis; in short: as §3
[14] = test system: Haemophilus influenzae; assay: Bactericidal activity against gBLNAR Haemophilus influenzae JPH1306 assessed as reduction in bacterial load at MIC after 2 hrs by time-kill analysis in presence of 10% human serum; in short: as §3
[15] = test system: Haemophilus influenzae; assay: Bactericidal activity against gBLNAR Haemophilus influenzae JPH1306 assessed as reduction in bacterial load at MIC after 4 hrs by time-kill analysis in presence of 10% human serum; in short: as §3
[16] = test system: Haemophilus influenzae; assay: Bactericidal activity against gBLNAR Haemophilus influenzae JPH1306 assessed as reduction in bacterial load at MIC after 6 hrs by time-kill analysis in presence of 10% human serum; in short: as §3

SMILES | MIC50 [1] | MIC90 [1] | MIC50 [2] | MIC90 [2] | MIC50 [3] | MIC90 [3] | MIC [4] | MIC [5] | MIC [6] | MIC [2] | log10cfu [7] | log10cfu [8] | log10cfu [9] | log10cfu [10] | log10cfu [11] | log10cfu [12] | log10cfu [13] | log10cfu [14] | log10cfu [15] | log10cfu [16]
CO/N=C(\C(=O)N[C@@H]1C(=O)N2C(C(=O)O)=C(COC(C)=O)CS[C@H]12)c1csc(N)n1 [CEFOTAXIME] | 0.016 µg/mL (≈ 0.0351 µM) | 0.031 µg/mL (≈ 0.0681 µM) | 0.031 µg/mL (≈ 0.0681 µM) | 0.12 µg/mL (≈ 0.263 µM) | 0.5 µg/mL (≈ 1.1 µM) | 1 µg/mL (≈ 2.2 µM) | 0.008 µg/mL (≈ 0.0176 µM) | 0.031 µg/mL (≈ 0.0681 µM) | 0.25 µg/mL (≈ 0.549 µM) |  |  |  |  |  |  |  |  |  |  | 
CC1(C)S[C@@H]2[C@H](NC(=O)[C@H](N)c3ccc(O)cc3)C(=O)N2[C@H]1C(=O)O [AMOXICILLIN] | 0.5 µg/mL (≈ 1.37 µM) | 0.5 µg/mL (≈ 1.37 µM) | 2 µg/mL (≈ 5.47 µM) | 4 µg/mL (≈ 10.9 µM) | 8 µg/mL (≈ 21.9 µM) | 32 µg/mL (≈ 87.6 µM) | 8 µg/mL (≈ 21.9 µM) | 8 µg/mL (≈ 21.9 µM) | 2 µg/mL (≈ 5.47 µM) |  |  |  |  |  |  |  |  |  |  | 
CC1(C)S[C@@H]2[C@H](NC(=O)[C@H](N)c3ccccc3)C(=O)N2[C@H]1C(=O)O [AMPICILLIN] | 0.25 µg/mL (≈ 0.715 µM) | 0.5 µg/mL (≈ 1.43 µM) | 1 µg/mL (≈ 2.86 µM) | 1 µg/mL (≈ 2.86 µM) | 2 µg/mL (≈ 5.72 µM) | 8 µg/mL (≈ 22.9 µM) | 8 µg/mL (≈ 22.9 µM) | 8 µg/mL (≈ 22.9 µM) | 2 µg/mL (≈ 5.72 µM) |  |  |  |  |  |  |  |  |  |  | 
C[C@@H](O)[C@H]1C(=O)N2C(C(=O)O)=C(S[C@@H]3CN[C@H](C(=O)N(C)C)C3)[C@H](C)[C@H]12 [MEROPENEM] | 0.063 µg/mL (≈ 0.164 µM) | 0.12 µg/mL (≈ 0.313 µM) | 0.12 µg/mL (≈ 0.313 µM) | 0.25 µg/mL (≈ 0.652 µM) | 0.25 µg/mL (≈ 0.652 µM) | 0.5 µg/mL (≈ 1.3 µM) | 0.031 µg/mL (≈ 0.0808 µM) | 0.063 µg/mL (≈ 0.164 µM) | 0.063 µg/mL (≈ 0.164 µM) |  |  |  |  |  |  |  |  |  |  | 
CC[C@H]1OC(=O)[C@H](C)[C@@H](O[C@H]2C[C@@](C)(OC)[C@@H](O)[C@H](C)O2)[C@H](C)[C@@H](O[C@@H]2O[C@H](C)C[C@H](N(C)C)[C@H]2O)[C@](C)(O)C[C@@H](C)CN(C)[C@H](C)[C@@H](O)[C@]1(C)O [AZITHROMYCIN] | 2 µg/mL (≈ 2.67 µM) | 4 µg/mL (≈ 5.34 µM) | 2 µg/mL (≈ 2.67 µM) | 2 µg/mL (≈ 2.67 µM) | 2 µg/mL (≈ 2.67 µM) | 4 µg/mL (≈ 5.34 µM) | 1 µg/mL (≈ 1.34 µM) | 2 µg/mL (≈ 2.67 µM) | 2 µg/mL (≈ 2.67 µM) |  |  |  |  |  |  |  |  |  |  | 
C=CC1=C(C(=O)O)N2C(=O)[C@@H](NC(=O)/C(=N\O)c3csc(N)n3)[C@H]2SC1 [CEFDINIR] | 0.25 µg/mL (≈ 0.632 µM) | 0.5 µg/mL (≈ 1.26 µM) | 0.5 µg/mL (≈ 1.26 µM) | 2 µg/mL (≈ 5.06 µM) | 8 µg/mL (≈ 20.2 µM) | 32 µg/mL (≈ 80.9 µM) | 0.25 µg/mL (≈ 0.632 µM) | 1 µg/mL (≈ 2.53 µM) | 8 µg/mL (≈ 20.2 µM) | 0.5 µg/mL (≈ 1.26 µM) |  |  |  |  |  |  |  |  |  | 
CC[C@H]1OC(=O)[C@H](C)[C@@H](O[C@H]2C[C@@](C)(OC)[C@@H](O)[C@H](C)O2)[C@H](C)[C@@H](O[C@@H]2O[C@H](C)C[C@H](N(C)C)[C@H]2O)[C@](C)(OC)C[C@@H](C)C(=O)[C@H](C)[C@@H](O)[C@]1(C)O [CLARITHROMYCIN] | 8 µg/mL (≈ 10.7 µM) | 16 µg/mL (≈ 21.4 µM) | 8 µg/mL (≈ 10.7 µM) | 16 µg/mL (≈ 21.4 µM) | 8 µg/mL (≈ 10.7 µM) | 16 µg/mL (≈ 21.4 µM) | 8 µg/mL (≈ 10.7 µM) | 8 µg/mL (≈ 10.7 µM) | 8 µg/mL (≈ 10.7 µM) |  |  |  |  |  |  |  |  |  |  | 
C[C@@H](O)[C@H]1C(=O)N2C(C(=O)O)=C(SC3CN(C4=NCCS4)C3)[C@H](C)[C@H]12 [TEBIPENEM] | 0.063 µg/mL (≈ 0.164 µM) | 0.12 µg/mL (≈ 0.313 µM) | 0.25 µg/mL (≈ 0.652 µM) | 0.5 µg/mL (≈ 1.3 µM) | 0.25 µg/mL (≈ 0.652 µM) | 1 µg/mL (≈ 2.61 µM) | 0.063 µg/mL (≈ 0.164 µM) | 0.12 µg/mL (≈ 0.313 µM) | 0.25 µg/mL (≈ 0.652 µM) |  | 3 | 3 | 3 | 3 | 3 | 3 | 3 | 3 | 3 | 3
